Hits are enriched below; roughly 3.7% of the tested compounds scored in any of these assays.
proCasp7 act = procaspase-7 activators, primary screen, counter-screen for procaspase-3 activator project, biochemical, absorbance, HTS, human; Caspase-7 (Homo sapiens), P55210; recombinant procaspase-7, Ac-DEVD-pNA absorbance 405 nm; D23A/D198A/D206A triple mutant, cannot self-cleave; scale: DMSO 0, 5 µM enzyme 100; activation, % at 8.5 µM; AID 463210, 2010; hit rate 0.093% among 330,000;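 active = percent activation above the screen-wide mean plus 3 SD, cut at about 25% in these data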
Target sequence (P55210 whole entry D23A/D198A/D206A): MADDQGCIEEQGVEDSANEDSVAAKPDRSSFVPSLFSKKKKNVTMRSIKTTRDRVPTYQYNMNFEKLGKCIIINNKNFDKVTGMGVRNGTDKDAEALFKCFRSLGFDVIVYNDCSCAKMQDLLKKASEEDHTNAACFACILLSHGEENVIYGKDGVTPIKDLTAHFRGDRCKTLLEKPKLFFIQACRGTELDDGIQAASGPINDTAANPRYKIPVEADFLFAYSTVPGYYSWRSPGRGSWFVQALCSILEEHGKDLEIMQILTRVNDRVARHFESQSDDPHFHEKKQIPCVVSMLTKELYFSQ
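Replicates: singlicate. Assay system: Procaspase-7 triple mutant (PC-7 D3A). Signal: 405 nm absorbance of p-nitroaniline. Times: 1 h preincubation, 2 h reaction. Buffer or medium: Zinc-free HEPES pH 7.4 with 300 mM NaCl, 0.01% Triton X-100. Also added: DEVD-pNA substrate. Benchmarks: DMSO wells as 0%, DMSO with 5 µM added PC-7 as 100%.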
GRIN3A LBD mod = binders of NR3A ligand-binding domain, primary screen, biophysical, differential scanning fluorimetry, uHTS. Tm shift relative to glycine control, % at 25 µM. Glutamate receptor ionotropic, NMDA 3A (GRIN3A) ligand-binding domain. hit rate 2.5% among 340,000. NR3A LBD differential scanning fluorimetry, Tm shift; 0% = protein alone, 100% = glycine-bound protein;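 active = melting temperature shift of at least 10% of the positive control shift, at one fixed dose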
aDG glyco up = activators of alpha-DG glycosylation, primary screen, uHTS, Pro5-aDG cells, AlphaScreen; hit rate 0.22% among 360,000; alpha-DG glycosylation AlphaScreen (IIH6); 0% Pro5, 100% B10-LARGE cell signal; activation, % at 10 µM;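 active = activation of at least 8% versus controls, or a plate z-score of at least 8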;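 note: Pro5 are CHO cells carrying HIG-tagged alpha-DG that lacks glycosylation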
MPTP block = mitochondrial permeability transition pore inhibitors, primary screen, biochemical, isolated mouse mitochondria, absorbance. Ca2+ swelling absorbance, 30 min. inhibition, % at 10 µM. hit rate 1.4% among 360,000;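 active = inhibition of 50% or more, scaled per plate between neutral and stimulator controls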
proCasp3 act = activators of human procaspase-3 D3A mutant, primary screen, biochemical, absorbance, PC-3 D3A mutant, single concentration; activation, % at 8.5 µM; hit rate 0.11% among 330,000; recombinant procaspase-3 D3A, Ac-DEVD-pNA absorbance 405 nm; AID 463141, 2010;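 active = activation above the mean of all tested compounds plus 3 SD, cut at about 21% in these data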
Target sequence (P42574 whole entry D9A/D28A/D175A): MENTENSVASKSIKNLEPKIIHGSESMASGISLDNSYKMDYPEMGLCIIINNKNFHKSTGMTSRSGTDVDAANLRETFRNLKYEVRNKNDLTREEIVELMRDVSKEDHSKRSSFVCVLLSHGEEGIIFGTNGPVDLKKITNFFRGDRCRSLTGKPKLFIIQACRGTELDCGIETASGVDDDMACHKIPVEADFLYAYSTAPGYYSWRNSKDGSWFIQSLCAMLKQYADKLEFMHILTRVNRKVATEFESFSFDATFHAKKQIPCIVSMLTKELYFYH
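System: Procaspase-3 D3A mutant. Medium: Zinc-free 300 mM NaCl, 50 mM HEPES, 0.01% Triton X-100. Schedule: 1 h preincubation plus 2 h reaction at 25 °C. Measured by: 405 nm absorbance of p-nitroaniline, reads at 0 and 120 min. Read-out: percent activation relative to control range.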
procasp7 triplic = procaspase-7 activators, counter-screen for procaspase-3 activator project, biochemical, absorbance, triplicate, human | 210 tested, under 10 active | recombinant procaspase-7, Ac-DEVD-pNA absorbance; asp23/198/206-to-Ala mutant, cannot self-cleave | shares compounds with proCasp3 act | activation, % at 8.5 µM | AID 488941, 2010;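 active = mean activation above a set limit taken from an earlier procaspase-7 screen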
proCasp3 confirm = activators of human procaspase-3 D3A mutant, confirmation, biochemical, absorbance, PC-3 D3A mutant, triplicate. shares compounds with proCasp3 act. recombinant PC-3 D3A, Ac-DEVD-pNA absorbance 405 nm; 100% is higher-enzyme control. activation, % at 8.5 µM. hit rate 10% among 210. AID 488954, 2010;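 active = mean activation above a set limit carried over from the earlier primary screen, cut at about 22% in these data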
Numbers stand for hits.

`Oc1ccccc1C=NNC(=S)NC1CC2C=CC1C2` (stereo unspecified) gave aDG glyco up inactive and MPTP block inactive.
`CS(=O)(=O)c1ccc2nc(NC(=O)c3cc([N+](=O)[O-])cc([N+](=O)[O-])c3)sc2c1` gave proCasp7 act inactive, GRIN3A LBD mod inactive, aDG glyco up inactive, MPTP block inactive and proCasp3 act inactive.
Cc1ccc(NC(=O)CSc2nnc(-c3cccnc3)o2)c(C)c1 was read as proCasp7 act inactive, GRIN3A LBD mod inactive, aDG glyco up inactive, MPTP block inactive, proCasp3 act 23, procasp7 triplic inactive and proCasp3 confirm inactive.
`O=C(CCNS(=O)(=O)c1cccc2nsnc12)N1CC(=O)N(CCc2ccccc2)C(=O)C1` gave proCasp7 act inactive, GRIN3A LBD mod inactive, aDG glyco up inactive, MPTP block inactive, proCasp3 act 24, procasp7 triplic inactive and proCasp3 confirm inactive.
`CCOc1ccccc1NC(=O)COc1coc(CN2CCc3ccccc3C2)cc1=O` gave proCasp7 act inactive, GRIN3A LBD mod inactive, aDG glyco up inactive, MPTP block inactive, proCasp3 act 22, procasp7 triplic inactive and proCasp3 confirm inactive.
COc1ccc(CN(C)C(=O)/C=C/[C@H]2O[C@@H](n3cc(C)c(=O)[nH]c3=O)C[C@@H]2O)cc1OC was read as aDG glyco up inactive and MPTP block inactive.
For Cc1nn(C(C)(C)C)c(OC(=O)C2CCCC2)c1S(=O)(=O)c1ccccc1 the results were GRIN3A LBD mod inactive, aDG glyco up inactive and MPTP block inactive.
O=C1OCCN1C(=O)[C@H]1[C@H](c2ccc(Cl)cc2)C(c2ccccc2)=NN1c1ccc(Br)cc1 was read as proCasp7 act inactive, GRIN3A LBD mod 15, aDG glyco up inactive, MPTP block inactive, proCasp3 act 28, procasp7 triplic inactive and proCasp3 confirm inactive.
O=C1OCCN1C(=O)[C@H]1[C@H](c2ccc(Cl)cc2)C(c2cccc(Cl)c2)=NN1c1ccccc1 was read as proCasp7 act inactive, GRIN3A LBD mod 17, aDG glyco up inactive, MPTP block inactive, proCasp3 act 23, procasp7 triplic inactive and proCasp3 confirm inactive.
Screening NC(=O)c1c(NC(=O)c2ccccc2F)sc2c1CCCC2 returned proCasp7 act inactive, GRIN3A LBD mod inactive, aDG glyco up inactive, MPTP block inactive, proCasp3 act 37, procasp7 triplic inactive and proCasp3 confirm inactive.
`NS(=O)(=O)c1cccc(NC(=O)COC(=O)CNC(=O)c2ccc(-c3ccccc3)cc2)c1` gave proCasp7 act inactive, GRIN3A LBD mod inactive, aDG glyco up inactive, MPTP block inactive and proCasp3 act inactive.
C=CCn1c2ccccc2c(=O)c2cc(C#CC3(O)CCCCC3)ccc21 was read as proCasp7 act inactive, GRIN3A LBD mod inactive, aDG glyco up inactive, MPTP block inactive, proCasp3 act 150, procasp7 triplic inactive and proCasp3 confirm inactive.
Screening COc1ccc(NC(=O)C(c2ccccc2)n2c(=O)c(-c3ccco3)nc3ccccc32)cc1 (stereo unspecified) returned aDG glyco up inactive and MPTP block inactive.
For COc1ccc(N2CCN(C(=O)CC34CC5CC(CC(C5)C3)C4)CC2)c([N+](=O)[O-])c1 the results were proCasp7 act inactive, GRIN3A LBD mod inactive, aDG glyco up inactive, MPTP block inactive, proCasp3 act 22, procasp7 triplic inactive and proCasp3 confirm inactive.
Screening O=C(COC(=O)/C=C/c1cccc(Cl)c1)NC1CCCC1 returned proCasp7 act inactive, GRIN3A LBD mod inactive, aDG glyco up inactive, MPTP block inactive and proCasp3 act inactive.
For CCCCOCCCNC(=O)C[C@@H]1C[C@@]2(C(=O)OCC)CCC=C2N(Cc2ccc(Cl)cc2Cl)C1=O the results were aDG glyco up inactive and MPTP block inactive.
For O=C(Cn1c2ccccc2c(=O)c2ccccc21)Nc1ccccc1F the results were proCasp7 act inactive, GRIN3A LBD mod inactive, aDG glyco up inactive, MPTP block inactive, proCasp3 act 28, procasp7 triplic inactive and proCasp3 confirm inactive.
O=C(Nc1cccc(C(=O)O)c1)/C(=C\c1ccccc1)NC(=O)c1ccco1 was read as aDG glyco up inactive and MPTP block inactive.
CN(C)/C=C1\C(=O)Oc2ccccc2C1=O was read as proCasp7 act inactive, GRIN3A LBD mod inactive, aDG glyco up inactive, MPTP block inactive and proCasp3 act inactive.
`CCOc1ccc(N/C=C/C(=O)c2ccc(OC)c(OC)c2)cc1` gave proCasp7 act inactive, GRIN3A LBD mod inactive, aDG glyco up inactive, MPTP block inactive and proCasp3 act inactive.
For CC(C)=Cc1c(O)nc2ccccn2c1=O the results were proCasp7 act inactive, GRIN3A LBD mod inactive, aDG glyco up inactive, MPTP block inactive and proCasp3 act inactive.
Cc1cccc(C2=NN(c3ccc(Br)cc3)[C@@H](C(=O)N3CCOC3=O)[C@@H]2c2ccc(Cl)cc2)c1 was read as proCasp7 act inactive, GRIN3A LBD mod 17, aDG glyco up inactive, MPTP block inactive, proCasp3 act 23, procasp7 triplic inactive and proCasp3 confirm inactive.
Screening CCCCn1nc(C(=O)N(C)C2CCCCC2)c2ccccc2c1=O returned proCasp7 act inactive, GRIN3A LBD mod inactive, aDG glyco up inactive, MPTP block inactive, proCasp3 act 22, procasp7 triplic inactive and proCasp3 confirm inactive.
Screening CCOC(=O)c1ccc(N/C=C/C(=O)c2ccc(OC)c(OC)c2)cc1 returned proCasp7 act inactive, GRIN3A LBD mod inactive, aDG glyco up inactive, MPTP block inactive, proCasp3 act 25, procasp7 triplic inactive and proCasp3 confirm inactive.
`O=C(CN1C(=O)c2cccc3cccc1c23)NCc1ccc2c(c1)OCO2` gave proCasp7 act inactive, GRIN3A LBD mod inactive, aDG glyco up inactive, MPTP block inactive, proCasp3 act 29, procasp7 triplic inactive and proCasp3 confirm inactive.
